# Measurements as given in ChEMBL document CHEMBL1143246, “Design and synthesis of bicyclic pyrimidinones as potent and orally bioavailable HIV-1 integrase inhibitors” (J Med Chem, 2008).
# Experiments:
# [1] = AUC in rat at 10 mg/kg, po; conditions: plasma
# [2] = Inhibition of human DNA polymerase gamma
# DNA polymerase beta = DNA polymerase beta (Homo sapiens, UniProt P06746); test: Inhibition of human DNA polymerase beta
# [3] = Volume of distribution at steady state in rat at 3 mg/kg, iv or 10 mg/kg, po; type: ADME, organism-based; conditions: in vivo, read-out: Vdss
# How it was run: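 Rats received 3 mg/kg intravenously in DMSO/PEG400/H₂O (20%-60%-20%) and 10 mg/kg orally as a 1% methylcellulose suspension. Volume of distribution was derived from the plasma profiles.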
# Cytochrome P450 2C19 = Cytochrome P450 2C19 (Homo sapiens, UniProt P33261); test: Inhibition of CYP2C19; type: ADME
# [4] = target: Voltage-gated inwardly rectifying potassium channel KCNH2 (Homo sapiens, UniProt Q12809); test: Inhibition of human ERG
# Cytochrome P450 2C9 = Cytochrome P450 2C9 (Homo sapiens, UniProt P11712); test: Inhibition of CYP2C9; type: ADME
# [5] = Plasma clearance in rat at 3 mg/kg, iv or 10 mg/kg, po; type: ADME, organism-based
# [6] = system: Human immunodeficiency virus 1; test: Antiviral activity against HIV1 in human MT4 cell assessed as inhibition of virus spread in presence of 50% normal human serum; type: functional; conditions: Human immunodeficiency virus 1, MT4; read-out: CIC95
# How it was run: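 Spread of HIV-1 infection in MT-4 human T-lymphoid cell culture with 50% normal human serum; CIC95 is the concentration inhibiting spread by ≥95%; mean of at least three independent experiments.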
# [7] = target: T1, DNA polymerase alpha catalytic subunit (Homo sapiens, UniProt P09884); test: Inhibition of human DNA polymerase alpha
# T1 sequence (P09884 whole entry): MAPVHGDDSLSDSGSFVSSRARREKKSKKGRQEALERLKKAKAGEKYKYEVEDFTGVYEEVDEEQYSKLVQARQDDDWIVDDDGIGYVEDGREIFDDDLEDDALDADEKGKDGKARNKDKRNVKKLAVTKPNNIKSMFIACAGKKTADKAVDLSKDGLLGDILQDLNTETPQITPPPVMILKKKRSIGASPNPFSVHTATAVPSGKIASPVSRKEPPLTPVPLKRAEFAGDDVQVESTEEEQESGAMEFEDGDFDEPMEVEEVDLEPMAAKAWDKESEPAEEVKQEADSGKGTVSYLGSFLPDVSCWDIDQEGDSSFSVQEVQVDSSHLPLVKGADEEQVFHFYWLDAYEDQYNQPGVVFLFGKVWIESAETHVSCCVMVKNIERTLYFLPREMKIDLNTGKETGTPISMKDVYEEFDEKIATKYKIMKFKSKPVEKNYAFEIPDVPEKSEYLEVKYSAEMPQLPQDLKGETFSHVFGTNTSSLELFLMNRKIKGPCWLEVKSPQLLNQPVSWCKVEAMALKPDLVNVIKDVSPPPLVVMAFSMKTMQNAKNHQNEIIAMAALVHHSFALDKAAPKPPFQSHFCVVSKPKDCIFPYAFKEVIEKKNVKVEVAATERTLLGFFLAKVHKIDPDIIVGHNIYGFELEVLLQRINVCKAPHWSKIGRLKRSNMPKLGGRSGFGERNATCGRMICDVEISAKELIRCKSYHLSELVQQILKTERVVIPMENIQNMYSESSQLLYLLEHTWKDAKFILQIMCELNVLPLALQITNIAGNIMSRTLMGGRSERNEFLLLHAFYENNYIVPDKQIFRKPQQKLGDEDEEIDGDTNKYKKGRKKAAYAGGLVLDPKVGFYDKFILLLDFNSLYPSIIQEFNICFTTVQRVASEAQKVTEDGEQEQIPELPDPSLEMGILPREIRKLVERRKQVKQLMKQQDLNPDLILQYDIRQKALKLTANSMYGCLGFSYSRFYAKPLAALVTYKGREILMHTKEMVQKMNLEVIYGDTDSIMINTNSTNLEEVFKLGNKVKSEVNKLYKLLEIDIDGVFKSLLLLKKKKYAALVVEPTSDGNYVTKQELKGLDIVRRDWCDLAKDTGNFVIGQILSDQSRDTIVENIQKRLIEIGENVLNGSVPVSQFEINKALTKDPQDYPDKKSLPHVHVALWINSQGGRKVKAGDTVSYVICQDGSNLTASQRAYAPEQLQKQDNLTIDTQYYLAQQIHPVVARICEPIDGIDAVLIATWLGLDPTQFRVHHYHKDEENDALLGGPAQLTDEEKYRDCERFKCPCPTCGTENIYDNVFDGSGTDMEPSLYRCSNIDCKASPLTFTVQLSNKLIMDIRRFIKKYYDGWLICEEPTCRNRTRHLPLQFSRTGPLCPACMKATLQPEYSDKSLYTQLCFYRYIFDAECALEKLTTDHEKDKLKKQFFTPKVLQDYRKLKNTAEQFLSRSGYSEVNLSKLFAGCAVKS
# Homo sapiens = species: Homo sapiens; test: Protein binding in human plasma; conditions: read-out: PPB (converted)
# [8] = Cmax in dog at 4 mg/kg, po; type: ADME, organism-based, Canis lupus familiaris; set-up: dose 4 mg/kg, route oral; conditions: in vivo
# How it was run: (§1)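 In vivo PK: iv dosing in DMSO/PEG400/H₂O mixtures, oral dosing as methylcellulose suspension. Half-life was taken after iv dosing; AUC and Cmax after po dosing.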
# [9] = Cmax in rhesus monkey at 10 mg/kg, po; type: ADME, organism-based, Macaca mulatta; set-up: dose 10 mg/kg, route oral; conditions: in vivo
# Cytochrome P450 3A4 = Cytochrome P450 3A4 (Homo sapiens, UniProt P08684); test: Inhibition of CYP3A4; type: ADME
# [10] = Half life in rhesus monkey at 2 mg/kg, iv; type: ADME, organism-based, Macaca mulatta; set-up: dose 2 mg/kg, route intravenous; conditions: in vivo
# How it was run: (§2)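 Rhesus dosed 2 mg/kg iv in DMSO; oral arm 10 mg/kg as 0.5% methylcellulose suspension; plasma clearance and iv half-life.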
# [11] = Oral bioavailability in rhesus monkey at 10 mg/kg; type: ADME, organism-based, Macaca mulatta; conditions: in vivo
# [12] = AUC in rhesus monkey at 10 mg/kg, po; type: ADME, organism-based, Macaca mulatta; set-up: dose 10 mg/kg, route oral; conditions: plasma
# Canis familiaris [13] = test: AUC in dog at 2 mg/kg, po; type: ADME, organism-based, Canis lupus familiaris, Plasma; set-up: dose 2 mg/kg, route oral; conditions: in vivo
# How it was run: as §1
# [14] = Inhibition of recombinant HIV1 integrase strand transfer activity
# Liver = test: Metabolic stability in dog liver microsomes in presence of NADPH and UDPGA; type: ADME, Canis lupus familiaris, Microsome
# How it was run: (§3)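 Multiple time points over 1 h: compound 1 µM with liver microsomes 1 mg/mL, in the presence of both UDPGA and NADPH; degradation followed by LC/MS/MS.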
# Liver microsomes [15] = test: Metabolic stability in rat liver microsomes in presence of NADPH and UDPGA; type: ADME, Microsome
# How it was run: as §3
# [16] = Plasma clearance in rhesus monkey at 2 mg/kg, iv or 10 mg/kg, po; type: ADME, organism-based, Macaca mulatta
# How it was run: as §2
# [17] = Inhibition of HIV-RNase-H; set-up: species or system Human immunodeficiency virus
# [18] = Volume of distribution at steady state in rhesus monkey at 2 mg/kg, iv or 10 mg/kg, po; conditions: in vivo, read-out: Vdss
# [19] = Half life in rat at 3 mg/kg, iv; type: ADME, organism-based; set-up: dose 3 mg/kg, route intravenous; conditions: in vivo
# How it was run: as §1
# Canis familiaris [20] = test: Oral bioavailability in dog at 2 mg/kg; type: ADME, organism-based, Canis lupus familiaris; conditions: in vivo
# How it was run: as §1
# [21] = system: Human immunodeficiency virus 1; test: Antiviral activity against HIV1 in human MT4 cell assessed as inhibition of virus spread in presence of 10% fetal bovine serum; type: functional; conditions: Human immunodeficiency virus 1, MT4; read-out: CIC95
# How it was run: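 Spread of HIV-1 infection in MT-4 human T-lymphoid cell culture with 10% fetal bovine serum; CIC95 is the concentration inhibiting spread by ≥95%; mean of at least three independent experiments.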
# [22] = Cmax in dog at 2 mg/kg, po; type: ADME, organism-based, Canis lupus familiaris; set-up: dose 2 mg/kg, route oral; conditions: in vivo
# How it was run: as §1
# [23] = Protein binding in rat plasma; type: ADME, cell-free; conditions: read-out: PPB (converted)
# How it was run: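 Plasma protein binding was measured by ultrafiltration after a 1 h incubation of compound in plasma at 37 °C.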
# [24] = Protein binding in dog plasma; type: ADME, cell-free, Canis lupus familiaris; conditions: read-out: PPB (converted)
# How it was run: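 Plasma protein binding measured by ultrafiltration after incubation at 37 °C for 1 h.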
# Liver microsomes [25] = test: Metabolic stability in human liver microsomes in presence of NADPH and UDPGA; type: ADME, Microsome
# How it was run: as §3
# [26] = Volume of distribution at steady state in dog at 1 mg/kg, iv or 2 mg/kg, po; conditions: in vivo, read-out: Vdss
# [27] = Oral bioavailability in rat at 10 mg/kg; type: ADME, organism-based; conditions: in vivo
# How it was run: as §1
# [28] = Half life in dog at 1 mg/kg, iv; type: ADME, organism-based, Canis lupus familiaris; set-up: dose 1 mg/kg, route intravenous; conditions: in vivo
# How it was run: as §1
# Cytochrome P450 2D6 = Cytochrome P450 2D6 (Homo sapiens, UniProt P10635); test: Inhibition of CYP2D6; type: ADME
# Cytochrome P450 2D6, sequence (P10635 whole entry): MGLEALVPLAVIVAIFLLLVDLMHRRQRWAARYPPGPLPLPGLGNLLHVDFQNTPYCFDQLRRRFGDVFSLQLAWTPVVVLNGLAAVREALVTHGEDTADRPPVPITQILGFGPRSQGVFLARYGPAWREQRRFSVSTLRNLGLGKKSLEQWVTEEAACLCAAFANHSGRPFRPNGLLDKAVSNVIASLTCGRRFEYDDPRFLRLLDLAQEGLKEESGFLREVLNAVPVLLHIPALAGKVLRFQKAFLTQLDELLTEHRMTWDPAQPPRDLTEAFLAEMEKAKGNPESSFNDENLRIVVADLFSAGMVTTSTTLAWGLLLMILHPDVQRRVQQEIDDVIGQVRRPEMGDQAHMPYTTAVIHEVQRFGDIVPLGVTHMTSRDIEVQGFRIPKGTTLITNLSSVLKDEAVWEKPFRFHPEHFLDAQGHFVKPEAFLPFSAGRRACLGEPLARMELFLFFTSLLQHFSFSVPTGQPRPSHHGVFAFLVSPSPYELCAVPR
# Cytochrome P450 2C9, sequence (P11712 whole entry): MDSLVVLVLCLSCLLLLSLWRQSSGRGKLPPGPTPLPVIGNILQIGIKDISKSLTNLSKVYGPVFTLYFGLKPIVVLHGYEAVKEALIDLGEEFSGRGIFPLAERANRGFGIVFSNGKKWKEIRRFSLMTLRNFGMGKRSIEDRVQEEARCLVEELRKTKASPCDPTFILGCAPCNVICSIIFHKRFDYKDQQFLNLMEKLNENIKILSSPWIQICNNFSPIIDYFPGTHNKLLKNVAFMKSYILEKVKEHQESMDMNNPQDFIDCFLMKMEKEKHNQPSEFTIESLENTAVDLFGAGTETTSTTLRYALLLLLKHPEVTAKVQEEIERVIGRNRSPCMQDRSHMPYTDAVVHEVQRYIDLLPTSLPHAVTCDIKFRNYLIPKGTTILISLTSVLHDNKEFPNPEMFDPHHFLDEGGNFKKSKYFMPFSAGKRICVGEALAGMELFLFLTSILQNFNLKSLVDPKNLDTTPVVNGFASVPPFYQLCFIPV
# Cytochrome P450 2C19, sequence (P33261 whole entry): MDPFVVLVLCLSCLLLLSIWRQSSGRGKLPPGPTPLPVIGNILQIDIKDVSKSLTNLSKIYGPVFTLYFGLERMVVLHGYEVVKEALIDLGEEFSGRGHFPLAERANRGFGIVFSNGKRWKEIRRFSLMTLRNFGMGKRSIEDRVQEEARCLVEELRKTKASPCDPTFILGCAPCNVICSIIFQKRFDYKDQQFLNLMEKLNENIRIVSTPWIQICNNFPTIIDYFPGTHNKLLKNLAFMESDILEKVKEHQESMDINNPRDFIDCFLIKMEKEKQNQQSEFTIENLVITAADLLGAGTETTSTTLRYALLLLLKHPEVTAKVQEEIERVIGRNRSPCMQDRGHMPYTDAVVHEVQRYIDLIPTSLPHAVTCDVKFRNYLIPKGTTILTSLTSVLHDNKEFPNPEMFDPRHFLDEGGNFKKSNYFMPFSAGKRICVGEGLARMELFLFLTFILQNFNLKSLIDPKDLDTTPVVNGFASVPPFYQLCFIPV
# Cytochrome P450 3A4, sequence (P08684 whole entry): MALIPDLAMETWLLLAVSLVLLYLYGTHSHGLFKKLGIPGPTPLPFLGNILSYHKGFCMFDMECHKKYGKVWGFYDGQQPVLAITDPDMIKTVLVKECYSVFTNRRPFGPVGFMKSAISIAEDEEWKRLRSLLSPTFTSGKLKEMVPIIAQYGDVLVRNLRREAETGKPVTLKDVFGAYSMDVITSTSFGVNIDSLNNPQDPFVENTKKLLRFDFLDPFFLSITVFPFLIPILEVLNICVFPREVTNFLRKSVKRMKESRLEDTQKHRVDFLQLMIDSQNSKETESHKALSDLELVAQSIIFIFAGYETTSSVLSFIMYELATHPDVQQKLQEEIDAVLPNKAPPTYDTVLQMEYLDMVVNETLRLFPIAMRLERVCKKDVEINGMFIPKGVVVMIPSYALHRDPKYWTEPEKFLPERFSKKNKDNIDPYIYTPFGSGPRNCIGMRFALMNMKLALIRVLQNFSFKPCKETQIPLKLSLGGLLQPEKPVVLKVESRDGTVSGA
# Voltage-gated inwardly rectifying potassium channel KCNH2, sequence (Q12809 whole entry): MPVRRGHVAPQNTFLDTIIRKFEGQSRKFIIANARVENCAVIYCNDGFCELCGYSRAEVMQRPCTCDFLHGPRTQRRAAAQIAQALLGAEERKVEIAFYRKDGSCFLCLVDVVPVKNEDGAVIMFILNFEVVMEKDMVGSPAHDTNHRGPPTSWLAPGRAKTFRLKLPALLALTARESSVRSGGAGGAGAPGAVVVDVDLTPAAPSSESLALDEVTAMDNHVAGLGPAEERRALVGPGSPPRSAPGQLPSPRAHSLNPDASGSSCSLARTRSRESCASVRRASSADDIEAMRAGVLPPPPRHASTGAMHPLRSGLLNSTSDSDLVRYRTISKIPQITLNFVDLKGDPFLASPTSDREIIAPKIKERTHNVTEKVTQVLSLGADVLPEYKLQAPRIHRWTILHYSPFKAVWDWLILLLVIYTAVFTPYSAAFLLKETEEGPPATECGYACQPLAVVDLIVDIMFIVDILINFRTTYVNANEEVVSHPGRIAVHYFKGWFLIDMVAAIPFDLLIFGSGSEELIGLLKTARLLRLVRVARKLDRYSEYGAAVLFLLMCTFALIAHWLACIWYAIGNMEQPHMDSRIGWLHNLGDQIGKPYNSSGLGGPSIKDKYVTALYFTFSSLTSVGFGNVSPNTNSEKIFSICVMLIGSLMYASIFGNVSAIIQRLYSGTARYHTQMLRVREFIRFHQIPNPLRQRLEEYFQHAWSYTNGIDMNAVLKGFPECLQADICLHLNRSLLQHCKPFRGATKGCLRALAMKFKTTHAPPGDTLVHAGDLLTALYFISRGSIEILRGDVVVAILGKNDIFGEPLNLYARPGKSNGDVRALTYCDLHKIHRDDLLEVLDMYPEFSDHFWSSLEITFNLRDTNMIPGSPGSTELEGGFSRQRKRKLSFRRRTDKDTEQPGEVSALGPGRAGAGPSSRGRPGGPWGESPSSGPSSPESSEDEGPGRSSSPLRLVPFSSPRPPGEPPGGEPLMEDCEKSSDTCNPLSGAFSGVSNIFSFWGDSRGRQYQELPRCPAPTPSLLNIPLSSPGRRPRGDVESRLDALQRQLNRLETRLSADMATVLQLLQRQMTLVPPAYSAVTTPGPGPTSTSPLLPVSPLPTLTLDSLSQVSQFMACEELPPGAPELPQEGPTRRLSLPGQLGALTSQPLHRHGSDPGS
smiles,measurement,setting,value
CN(C)C(=O)C(=O)N(C)[C@H]1CCCCn2c1nc(C(=O)NCc1ccc(F)cc1)c(O)c2=O,AUC,[1],37 µM·h
same,IC50,[2],> 10 µM
same,IC50,DNA polymerase beta,> 10 µM
same,Vd,[3],0.7 L/kg
same,IC50,Cytochrome P450 2C19,> 100 µM
same,IC50,[4],> 10 µM
same,IC50,Cytochrome P450 2C9,75 µM
same,clearance,[5],7 mL/min/kg
same,IC95,[6],0.013 µM
same,IC50,[7],> 10 µM
same,fraction unbound,Homo sapiens,0.19
same,Cmax,[8],27 µM
same,Cmax,[9],10 µM
same,IC50,Cytochrome P450 3A4,> 100 µM
same,half-life,[10],2.6 h
same,bioavailability,[11],31%
same,AUC,[12],14 µM·h
same,AUC,Canis familiaris [13],31 µM·h
same,IC50,[14],0.012 µM
same,Stability,Liver,4 µL/min/mg
same,Stability,Liver microsomes [15],11 µL/min/mg
same,clearance,[16],8 mL/min/kg
same,IC50,[17],> 50 µM
same,Vd,[18],0.7 L/kg
same,half-life,[19],7.4 h
same,F,Canis familiaris [20],61%
same,IC95,[21],0.01 µM
same,Cmax,[22],25 µM
same,fraction unbound,[23],0.06
same,fraction unbound,[24],0.24
same,Stability,Liver microsomes [25],3 µL/min/mg
same,Vd,[26],0.9 L/kg
same,bioavailability,[27],64%
same,half-life,[28],2.1 h
same,IC50,Cytochrome P450 2D6,> 100 µM
